Source: ChEMBL document CHEMBL1127749 (J Med Chem, 1994)

Legend:
Rattus norvegicus [1] = species: Rattus norvegicus; assay: Ratio of binding affinity at [3H]quinuclidinyl benzilate binding on rat brain stem homogenate to [3H]pirenzepine binding on rat brain homogenate
[2] = biological target: Muscarinic acetylcholine receptor; assay: In vitro binding affinity for muscarinic receptor by displacing [3H]oxotremorine-M binding on rat brain homogenate.; format: tissue-based
Method in brief: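 Duplicate full curves of five drug concentrations over 3 decades, triplicate points. IC50 taken from hand-drawn log curves; Ki via Cheng–Prusoff.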

Rattus norvegicus [3] = species: Rattus norvegicus; assay: Ratio of binding affinity at [3H]quinuclidinyl benzilate binding on rat brain homogenate to [3H]- Oxotremorine-M binding on rat brain homogenate; format: functional
Method in brief: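 Ago ratio computed as Ki from [³H]QNB binding to whole rat brain homogenate divided by Ki from [³H]oxotremorine-M binding to whole rat brain homogenate.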

[4] = biological target: T1, Muscarinic acetylcholine receptor M1 (Rattus norvegicus, UniProt P08482); assay: In vitro binding affinity for muscarinic M1 receptor by displacing [3H]pirenzepine binding on rat brain homogenate.; format: tissue-based
T1 sequence (P08482 whole entry): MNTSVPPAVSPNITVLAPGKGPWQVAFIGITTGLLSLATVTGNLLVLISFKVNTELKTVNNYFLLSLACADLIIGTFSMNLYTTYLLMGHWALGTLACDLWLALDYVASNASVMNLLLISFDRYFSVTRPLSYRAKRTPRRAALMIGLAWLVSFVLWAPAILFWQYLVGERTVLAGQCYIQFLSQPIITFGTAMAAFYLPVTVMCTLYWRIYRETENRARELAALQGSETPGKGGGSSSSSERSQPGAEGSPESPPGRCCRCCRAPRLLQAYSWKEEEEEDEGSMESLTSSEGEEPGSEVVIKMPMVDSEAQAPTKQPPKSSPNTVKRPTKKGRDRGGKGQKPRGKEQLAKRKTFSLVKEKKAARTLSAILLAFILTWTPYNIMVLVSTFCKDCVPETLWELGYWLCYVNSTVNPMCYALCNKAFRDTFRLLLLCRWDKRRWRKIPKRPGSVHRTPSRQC
Method in brief: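 Two complete curves, five test concentrations spanning 3 decades, each in triplicate. IC50 read from hand-drawn log concentration–response curves, converted to Ki by Cheng–Prusoff.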

[5] = In vitro binding affinity for muscarinic receptor by displacing[ H]Quinuclidinyl benzilate binding on rat brain stem homogenate.; format: tissue-based
Method in brief: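 Rat brainstem homogenate; displacement of [3H]quinuclidinyl benzilate (0.12 nM). Five test concentrations in triplicate spanning 3 decades, two complete curves. IC50 read from hand-drawn log concentration–response curves and converted to Ki by Cheng–Prusoff using KD 9.7 pM from Scatchard analysis.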

[6] = biological target: Muscarinic acetylcholine receptor; assay: In vitro binding affinity for muscarinic receptor by displacing [3H]quinuclidinyl benzilate binding on rat brain homogenate; format: tissue-based
Method in brief: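 Two concentration–response curves, five concentrations covering 3 decades, triplicates. IC50 estimated from hand-drawn log concentration–response curves and converted to Ki with Cheng–Prusoff equation.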

[7] = biological target: Muscarinic acetylcholine receptor M2 (Mus musculus) (UniProt Q9ERZ4); assay: In vivo determination of peripheral M2 receptor mediated tremor, cholinergic side effect
[8] = In vitro binding affinity for muscarinic receptors by displacing [3H]quinuclidinyl benzilate binding on rat brain homogenate; format: tissue-based
[9] = biological target: Muscarinic acetylcholine receptor; assay: In vitro binding affinity for muscarinic receptors by displacing [3H]quinuclidinyl benzilate binding on rat brain stem homogenate.; format: tissue-based
[10] = biological target: Muscarinic acetylcholine receptor M2 (Mus musculus) (UniProt Q9ERZ4); assay: In vivo determination of peripheral M2 receptor mediated salivation, cholinergic side effect
[11] = biological target: Muscarinic acetylcholine receptor M2 (Mus musculus) (UniProt Q9ERZ4); assay: In vivo determination of peripheral M2 receptor mediated hypothermia, cholinergic side effect
[12] = biological target: T2, Muscarinic acetylcholine receptor M3 (Cavia porcellus, UniProt Q8VH26); assay: In vitro ability to contract isolated guinea pig ileum was used to estimate M2/M3 agonist effect; format: functional, tissue-based
[13] = biological target: T1, Muscarinic acetylcholine receptor M1; assay: M1 agonist activity estimated by rat superior cervical ganglion depolarization; format: functional, tissue-based
[14] = biological target: Muscarinic acetylcholine receptor M2 (Cavia porcellus); assay: M2 agonist activity estimated by depression of isolated guinea pig left atrium
[15] = biological target: Muscarinic acetylcholine receptor; assay: In vitro binding affinity for muscarinic receptor by displacing [3H]quinuclidinyl benzilate binding on rat brain stem homogenate.; format: tissue-based
Method in brief: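 Two full curves, five test concentrations over 3 decades in triplicate. Hand-drawn log curves gave IC50; Ki by Cheng–Prusoff.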

[16] = biological target: Muscarinic acetylcholine receptor M3 (Cavia porcellus)
[17] = biological target: T1, Muscarinic acetylcholine receptor M1; assay: In vitro ability to depolarize isolated rat superior cervical ganglion was used to estimate their M1 agonistic effect; format: functional, tissue-based
Method in brief: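 Because the concentration–response curve is biphasic, EC50 is given as equal to or greater than the calculated value. Apparent efficacy (RM) is maximum effect relative to muscarine's maximum on separate ganglia. Values are means of three to seven separate experiments.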

[18] = biological target: T2, Muscarinic acetylcholine receptor M3; assay: In vitro ability to contract isolated guinea pig ileum was used to estimate M3 agonist effect; format: functional, tissue-based

T2 sequence (Q8VH26 whole entry): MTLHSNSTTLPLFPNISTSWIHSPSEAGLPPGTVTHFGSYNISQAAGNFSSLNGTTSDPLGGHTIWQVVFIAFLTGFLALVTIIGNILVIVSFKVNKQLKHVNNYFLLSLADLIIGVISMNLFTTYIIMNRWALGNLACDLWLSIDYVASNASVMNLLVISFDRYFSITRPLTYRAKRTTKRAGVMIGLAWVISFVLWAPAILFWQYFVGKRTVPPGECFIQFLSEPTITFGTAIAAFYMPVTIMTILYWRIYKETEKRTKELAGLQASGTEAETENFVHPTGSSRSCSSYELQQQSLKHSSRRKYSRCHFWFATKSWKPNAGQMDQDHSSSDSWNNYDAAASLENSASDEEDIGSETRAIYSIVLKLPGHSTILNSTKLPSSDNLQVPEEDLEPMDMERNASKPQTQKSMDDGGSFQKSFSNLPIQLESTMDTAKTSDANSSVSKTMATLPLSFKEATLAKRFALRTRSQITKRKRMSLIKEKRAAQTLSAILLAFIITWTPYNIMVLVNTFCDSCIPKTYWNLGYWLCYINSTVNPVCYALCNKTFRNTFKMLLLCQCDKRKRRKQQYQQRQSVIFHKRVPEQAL

SMILES | Ratio (Rattus norvegicus [1]) | Ki [2] [nM] | Ratio (Rattus norvegicus [3]) | Ki [4] [nM] | Ki [5] [nM] | Ki [6] [nM] | ED50 [7] [µmol/kg] | Ki [8] [nM] | Ki [9] [nM] | ED50 [10] [µmol/kg] | ED50 [11] [µmol/kg] | EC50 [12] [nM] | EC50 [13] [nM] | EC50 [14] [nM] | Ki [15] [nM] | EC50 [16] [nM] | EC50 [17] [nM] | EC50 [18] [nM]
CCCCCCCn1nnc(C2=CCCN(C)C2)n1 | 4.3 | 120 | 1.2 | 37 | 160 | 140 |  |  |  |  |  |  |  |  |  |  |  | 
C[N+](C)(C)CC#CCOC(=O)Nc1cccc(Cl)c1.[Cl-] | 0.8 | 18 | 28 | 600 |  |  | > 63 | 500 | 460 | > 63 | > 63 | 6500 | ≥ 3900 |  |  |  |  | 
C=CCn1ncc(C2CCCNC2)n1 (racemic) |  | 25 |  | 100 |  | 910 |  |  |  |  |  | 4400 | > 2800 | 1100 | 300 |  |  | 
CCN1C(=O)CC2(CCN(C)CC2)C1=O | 1 | 14 | 49 | 400 |  | 690 |  |  |  |  |  |  | ≥ 1100 | 400 | 400 | 430 |  | 
CCn1nnc(C2=CCCNC2)n1 |  | 23 |  | 960 |  | 1600 |  |  |  |  |  |  |  |  | 280 |  | ≥ 3300 | 6400
CCn1ncc(C2=CCCNC2)n1 | 1.4 | 3.7 | 78 | 120 |  | 290 |  |  |  |  |  |  | ≥ 650 | 270 | 170 | 770 |  | 
